Screens from PubChem.
The list is not random: actives were taken first. Their share in the collection is about 2.3%.
DENV2 CPE rescue: protects cells from dengue virus 2 cytopathic effect | DENV2-infected cells, cytopathic effect rescue, plate reader | CPE inhibition, % at 9.99 µM | 1.7% of 350,000 active | AID 651640; in the data active = CPE inhibition above about 20%, passing the limit was not always enough; inconclusive = no clear call, values can overlap the other calls; tested in BHK-21 cells;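 note: 0% = median of neutral control wells and 100% = median of positive control wells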
PDI turbidity: PDI (human) enzyme inhibition. PDI insulin aggregation turbidity, A650, 90 min. inhibition, % at 10 µM. 0.052% of 350,000 active. AID 588391;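 active = mean inhibition across replicates of 30% or more, whatever share of single replicates reach that level; inconclusive = mean inhibition below 30% while every single replicate reaches 30%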
Statin myotox sup: suppression of simvastatin myotoxicity | rescue of ATP level, % at 7.49 µM | 0.78% of 330,000 active | C2C12 myotubes + simvastatin, ATP luminescence, 48 h; scaled: DMSO 0, geranylgeraniol control 100;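 active = mean ATP rescue above about 67%, or every replicate alone reaching that limit, limit read from the data, passing the limit was not always enough; inconclusive = no clear call, values can overlap the other calls; inactive = mean under the limit and some replicate under it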;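 note: myotubes were challenged with 10 µM simvastatin during compound exposure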
Cneo AK release: Cryptococcus neoformans lysis via adenylate kinase release; 0.2% of 360,000 active; lysis activity, % at 15 µM; AID 651654; C. neoformans lysis, adenylate kinase release luminescence, 4 h; normalised: neutral wells 0, clomiphene wells 100;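 active = mean lysis activity across replicates of at least 80%, whatever share of replicates individually reach that level; inactive = mean lysis activity below 80%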
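Test system: log-phase Cryptococcus neoformans yeast cells. Input: 5 × 10^6 yeast cells/mL. Medium: fresh YPD growth medium. Doses: single dose. Incubation: static 4 h at 37 °C with compound, 1 h detection. Measured by: luminescent adenylate kinase detection reagent. Read-out: signal increase indicating cell lysis. Benchmarks: Clomiphene.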
CFTR F508del cor: correctors of CFTR F508del function in bronchial epithelial cells; 0.36% of 350,000 active; activity (quench increase), % at 7.58 µM; AID 720511; CFBE cells, YFP halide quenching; stimulated with forskolin plus potentiator P3; % fluorescence drop versus neutral controls;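 active = mean added fluorescence quench of at least 8% versus neutral control, with both replicates also reaching 8%; inconclusive = only one of the mean or replicate conditions met; inactive = mean below 8% and not both replicates reaching 8%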;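 note: cells transiently co-express mutant CFTR-F508del with the halide-sensitive YFP; corrector assay measuring rescue of mutant channel to the surface after 24 h compound exposure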
ERp5 inh: inhibitors of human ERp5; inhibition, % at 9.99 µM; AID 651711; Q15084; ERp5 insulin aggregation, absorbance 650 nm, 90 min; 0.05% of 350,000 active;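 active = mean replicate inhibition above about 25%, with every replicate also reaching it, limit read from the data, passing the limit was not always enough; inconclusive = only one of those two criteria met; inactive = neither criterion met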
Target sequence (Q15084 whole entry, looked up): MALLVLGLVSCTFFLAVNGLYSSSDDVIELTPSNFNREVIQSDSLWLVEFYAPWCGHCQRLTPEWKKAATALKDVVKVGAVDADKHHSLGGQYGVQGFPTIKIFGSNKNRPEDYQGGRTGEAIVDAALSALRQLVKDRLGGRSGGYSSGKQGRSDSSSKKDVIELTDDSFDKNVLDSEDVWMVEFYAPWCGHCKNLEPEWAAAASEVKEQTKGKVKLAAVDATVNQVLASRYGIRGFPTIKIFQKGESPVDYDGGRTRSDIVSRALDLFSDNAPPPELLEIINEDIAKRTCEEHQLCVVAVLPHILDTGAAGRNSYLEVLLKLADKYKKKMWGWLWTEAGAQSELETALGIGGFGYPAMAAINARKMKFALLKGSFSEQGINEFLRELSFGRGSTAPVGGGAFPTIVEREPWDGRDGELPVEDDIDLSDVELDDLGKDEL
The depositor's hits bear a star; u = inconclusive; x = not tested or not shown.

SMILES	DENV2 CPE rescue	PDI turbidity	Statin myotox sup	Cneo AK release	CFTR F508del cor	ERp5 inh
CC(C)NC(=O)Nc1ccc2c(c1)C(=O)N([C@@H](C)CO)C[C@H](C)[C@@H](CN(C)C(=O)CCC(F)(F)F)OCCCC[C@H](C)O2	0	x	x	96*	2	2
CCCCOc1ccc(C(=O)Oc2cc(C)[nH]c(=O)c2[N+](=O)[O-])cc1	8	0	1	1	4	3
C[C@H]1CN([C@@H](C)CO)S(=O)(=O)c2ccc(C#CC3CC3)cc2O[C@H]1CN(C)Cc1ccccc1F	-4	x	10	4	6	6
O=C(CN1CCOCC1)N[C@H]1CC[C@@H](CCn2cc(C3CCCC3)nn2)O[C@@H]1CO	0	x	x	x	-4	6
Cc1noc(C)c1NC(=O)Nc1ccc2c(c1)C(=O)N([C@H](C)CO)C[C@H](C)[C@@H](CN(C)C(=O)Nc1cccc3ccccc13)O2	u	x	64	1	4	4
C[C@@H]1CN([C@H](C)CO)C(=O)Cc2cc(NS(=O)(=O)c3ccc(Cl)cc3)ccc2O[C@@H]1CN(C)Cc1ccncc1	-5	x	7	0	2	7
COc1ccc(S(=O)(=O)NC(CC(=O)NCc2ccc3c(c2)OCO3)c2ccco2)cc1 (stereo not drawn)	x	-1	117*	0	x	x
CCN1[C@H](C(=O)NCc2ccc(F)cc2)[C@@H](CO)[C@@H]2Cn3c(ccc(-c4ccccc4OC)c3=O)[C@@H]21	-1	x	17	-1	x	-4
CN1CCN(c2nc(-c3ccccc3O)nc3ccccc23)CC1	-6	6	x	x	2	-4
COC(=O)C1=C(C)NC(=O)CC1c1cc(Br)ccc1F (stereo not drawn)	x	1	111*	-3	x	x
CCCC#Cc1ccc([C@@H]2[C@H](CO)N3C(=O)CN(C(=O)Nc4ccc(F)cc4)C[C@@H]23)cc1	-3	x	x	x	-1	2
O=C(C[C@H]1CC[C@H]2[C@@H](COC[C@H](O)CN2Cc2cccc(Cl)c2)O1)N1CCCCC1	-4	x	51	-2	0	-1
C[C@@H]1CN([C@H](C)CO)C(=O)Cc2cc(NS(=O)(=O)c3ccc(Cl)cc3)ccc2O[C@@H]1CN(C)Cc1ccc2c(c1)OCO2	-8	x	55	43	0	-4
CC(=O)N1c2ccc(S(=O)(=O)N3CCCC(C(=O)N4CCCC(C)C4)C3)cc2CC1C (stereo not drawn)	-8	-10	15	3	-1	6
C[C@H](CO)N1C[C@H](C)[C@H](CN(C)C(=O)NC2CCCCC2)Oc2cc(C#Cc3ccc(F)cc3)ccc2S1(=O)=O	3	x	0	-6	8.2*	5
COc1ccc(N2CCN(Cc3nc4c(c(=O)[nH]c(=O)n4C)n3Cc3cccc(Cl)c3)CC2)cc1	98*	-1	18	1	4	-2
O=C(C1CC1)N1CC[C@@H]2[C@H]1c1cc(-c3ccc(F)cc3)ccc1N[C@@H]2CO	122*	x	-11	2	0	x
COc1ccc(S(=O)(=O)N(C)C[C@H]2Oc3c(NS(=O)(=O)c4cccs4)cccc3C(=O)N([C@@H](C)CO)C[C@@H]2C)cc1	36*	x	x	x	-2	-1
CCOc1ccccc1-c1nnc(CS(=O)(=O)c2ccccc2)o1	53*	-12	5	2	2	-9
C[C@@H]1O[C@@H](O[C@@H]2C(=O)c3c(O)cc(O)cc3O[C@H]2c2ccc(O)c(O)c2)[C@H](O)[C@H](O)[C@H]1O	-3	44*	9	1	1	-1
COc1ccc(S(=O)(=O)N(C)C[C@@H]2Oc3c(NC(=O)Nc4ccc5c(c4)OCO5)cccc3C(=O)N([C@@H](C)CO)C[C@@H]2C)cc1	27*	x	x	-10	1	-7
O=S(=O)(Cc1ccccc1)N1CCCCN2[C@H](CO)[C@@H](c3ccc(-c4cccnc4)cc3)[C@@H]2C1	-8	x	-36	-1	0	-1
CCOc1cc(/C=C2/C(=O)N(c3ccccc3)N=C2C)ccc1OC(=O)c1ccco1	x	11	-4	-2	x	x
O=C(CN(Cc1ccccc1)C1=NCCS1)c1ccccc1	39*	2	x	-1	x	6
